Reference: ChEMBL document CHEMBL4014308, “Amphiphilic Tobramycin-Lysine Conjugates Sensitize Multidrug Resistant Gram-Negative Bacteria to Rifampicin and Minocycline” (J Med Chem, 2017)
≈ marks a conversion by molar mass, not a printed value. Calls of active or inactive are those of the source. The calls are words filed in the database; no cut-off is given here.

Legend:
Assay type in all cases: functional
[1] = system: Pseudomonas aeruginosa; assay: Antibacterial activity against Pseudomonas aeruginosa PAO1 after 18 hrs by microtiter dilution assay; details: PAO1, 18 h
How it was run: (§1)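 Broth microdilution following CLSI guidelines. An overnight culture was adjusted to 0.5 McFarland in saline, then diluted 1:50 in Mueller-Hinton broth. This inoculum was added in equal volume to 2-fold serial dilutions of agent in MHB and incubated 18 h at 37 °C. MIC was the lowest concentration with no visible growth.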

[2] = system: Pseudomonas aeruginosa; assay: Antibacterial activity against multidrug/extremely drug-resistant/colistin-resistant Pseudomonas aeruginosa isolate 101243 after 18 hrs by microtiter dilution assay; details: isolate 101243, 18 h; how it was run: as §1
[3] = system: Staphylococcus aureus; assay: Antibacterial activity against Staphylococcus aureus ATCC 29213 after 18 hrs by microtiter dilution assay; details: ATCC 29213, 18 h; how it was run: as §1
[4] = system: Pseudomonas aeruginosa; assay: Antibacterial activity against multidrug/extremely drug-resistant/colistin-susceptible Pseudomonas aeruginosa isolate 100036 after 18 hrs by microtiter dilution assay; details: isolate 100036, 18 h; how it was run: as §1
[5] = system: Pseudomonas aeruginosa; assay: Antibacterial activity against multidrug/extremely drug-resistant/colistin-susceptible Pseudomonas aeruginosa isolate P264-104354 after 18 hrs by microtiter dilution assay; details: isolate P264-104354, 18 h; how it was run: as §1
[6] = system: Staphylococcus aureus; assay: Antibacterial activity against methicillin resistant Staphylococcus aureus ATCC 33592 after 18 hrs by microtiter dilution assay; details: ATCC 33592, 18 h; how it was run: as §1
[7] = system: Pseudomonas aeruginosa; assay: Synergistic antibacterial activity against Pseudomonas aeruginosa PAO1 after 18 hrs in presence of rifampicin by checkerboard assay
How it was run: (§2)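 Checkerboard in MHB: antibiotic diluted along one axis and adjuvant along the other (10 × 7 matrix). Inoculum was a 1:50 dilution in MHB of a 0.5 McFarland saline suspension; incubated 18 h at 37 °C. Each FIC = concentration in the no-growth well divided by the MIC alone; FIC index = sum of both FICs. ≤0.5 synergy, 0.5–4 no interaction, ≥4 antagonism.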

[8] = system: Pseudomonas aeruginosa; assay: Synergistic antibacterial activity against Pseudomonas aeruginosa PAO1 after 18 hrs in presence of minocycline by checkerboard assay; how it was run: as §2
[9] = system: Pseudomonas aeruginosa; assay: Antibacterial activity against multidrug/extremely drug-resistant/colistin-susceptible Pseudomonas aeruginosa isolate P262-101856 after 18 hrs by microtiter dilution assay; details: isolate P262-101856, 18 h; how it was run: as §1
[10] = system: Pseudomonas aeruginosa; assay: Antibacterial activity against gentamicin/tobramycin-resistant Pseudomonas aeruginosa isolate CANWARD-2011 96846 after 18 hrs by microtiter dilution assay; details: isolate CANWARD-2011 96846, 18 h; how it was run: as §1
[11] = system: Acinetobacter baumannii; assay: Antibacterial activity against Acinetobacter baumannii isolate CAN-ICU 63169 after 18 hrs by microtiter dilution assay; details: isolate CAN-ICU 63169, 18 h
How it was run: (§3)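 Broth microdilution per CLSI. Overnight culture adjusted to 0.5 McFarland in saline, diluted 1:50 in Mueller-Hinton broth, and added to an equal volume of 2-fold serial compound dilutions in MHB. Incubated 18 h at 37 °C. MIC taken as the lowest concentration with no visible growth.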

[12] = system: Enterococcus faecalis; assay: Antibacterial activity against Enterococcus faecalis ATCC 29212 after 18 hrs by microtiter dilution assay; details: ATCC 29212, 18 h; how it was run: as §3
[13] = system: Streptococcus pneumoniae; assay: Antibacterial activity against Streptococcus pneumoniae ATCC 49619 after 18 hrs by microtiter dilution assay; details: ATCC 49619, 18 h; how it was run: as §3
[14] = system: Pseudomonas aeruginosa; assay: Antibacterial activity against multidrug/extremely drug-resistant/colistin-resistant Pseudomonas aeruginosa isolate 91433 after 18 hrs by microtiter dilution assay; details: isolate 91433, 18 h; how it was run: as §1
[15] = system: Pseudomonas aeruginosa; assay: Antibacterial activity against gentamicin-resistant Pseudomonas aeruginosa isolate CAN-ICU 62308 after 18 hrs by microtiter dilution assay; details: isolate CAN-ICU 62308, 18 h; how it was run: as §1
[16] = system: Escherichia coli; assay: Antibacterial activity against gentamicin/tobramycin/ciprofloxacin-resistant Escherichia coli isolate CANWARD-2011 97615 harboring AAC3-2A after 18 hrs by microtiter dilution assay; details: isolate CANWARD-2011 97615, 18 h; how it was run: as §1
[17] = system: Staphylococcus epidermidis; assay: Antibacterial activity against methicillin-susceptible Staphylococcus epidermidis isolate CANWARD-2008 81388 after 18 hrs by microtiter dilution assay; details: isolate CANWARD-2008 81388, 18 h; how it was run: as §1
[18] = system: Escherichia coli; assay: Antibacterial activity against gentamicin-resistant Escherichia coli isolate CAN-ICU 61714 after 18 hrs by microtiter dilution assay; details: isolate CAN-ICU 61714, 18 h; how it was run: as §1
[19] = system: Escherichia coli; assay: Antibacterial activity against Escherichia coli ATCC 25922 after 18 hrs by microtiter dilution assay; details: ATCC 25922, 18 h; how it was run: as §1
[20] = system: Pseudomonas aeruginosa; assay: Antibacterial activity against multidrug/extremely drug-resistant/colistin-susceptible Pseudomonas aeruginosa isolate 101885 after 18 hrs by microtiter dilution assay; details: isolate 101885, 18 h; how it was run: as §1
[21] = system: Escherichia coli; assay: Antibacterial activity against amikacin-resistant Escherichia coli isolate CAN-ICU 63074 after 18 hrs by microtiter dilution assay; details: isolate CAN-ICU 63074, 18 h; how it was run: as §1
[22] = system: Pseudomonas aeruginosa; assay: Antibacterial activity against multidrug/extremely drug-resistant/colistin-susceptible Pseudomonas aeruginosa isolate P259-96918 after 18 hrs by microtiter dilution assay; details: isolate P259-96918, 18 h; how it was run: as §1
[23] = system: Enterococcus faecium; assay: Antibacterial activity against Enterococcus faecium ATCC 27270 after 18 hrs by microtiter dilution assay; details: ATCC 27270, 18 h; how it was run: as §3
[24] = system: Stenotrophomonas maltophilia; assay: Antibacterial activity against Stenotrophomonas maltophilia isolate CAN-ICU 62584 after 18 hrs by microtiter dilution assay; details: isolate CAN-ICU 62584, 18 h; how it was run: as §3
[25] = system: Pseudomonas aeruginosa; assay: Antibacterial activity against Pseudomonas aeruginosa ATCC 27853 after 18 hrs by microtiter dilution assay; details: ATCC 27853, 18 h; how it was run: as §3
[26] = system: Klebsiella pneumoniae; assay: Antibacterial activity against Klebsiella pneumoniae ATCC 13883 after 18 hrs by microtiter dilution assay; details: ATCC 13883, 18 h; how it was run: as §3
[27] = system: Staphylococcus epidermidis; assay: Antibacterial activity against methicillin-resistant Staphylococcus epidermidis isolate CAN-ICU 61589 after 18 hrs by microtiter dilution assay; details: isolate CAN-ICU 61589, 18 h; how it was run: as §1

Structure (SMILES)	MIC [1] [µg/mL]	MIC [2] [µg/mL]	MIC [4] [µg/mL]	MIC [5] [µg/mL]	MIC [9] [µg/mL]	MIC [14] [µg/mL]	MIC [20] [µg/mL]	MIC [21] [µg/mL]	MIC [22] [µg/mL]	other results
Cl.Cl.Cl.Cl.Cl.Cl.Cl.NCCCC[C@H](N)C(=O)N(CCCCO[C@@H]1[C@@H](O[C@H]2O[C@H](CO)[C@@H](O)[C@H](N)[C@H]2O)[C@H](N)C[C@H](N)[C@H]1O[C@H]1O[C@H](CN)[C@@H](O)C[C@H]1N)Cc1c2ccccc2c(Cl)c2ccccc12	> 512	256	> 512	> 512	> 512	32	256	64	> 512	MIC [3]: 64 µg/mL; MIC [6]: 64 µg/mL; Activity [7]: inactive; Activity [8]: inactive; MIC [10]: > 128 µg/mL; MIC [11]: > 128 µg/mL; MIC [12]: > 128 µg/mL; MIC [13]: > 128 µg/mL; MIC [15]: 64 µg/mL; MIC [16]: 64 µg/mL; MIC [17]: 16 µg/mL; MIC [18]: 64 µg/mL; MIC [19]: 32 µg/mL; MIC [23]: > 128 µg/mL; MIC [24]: > 128 µg/mL; MIC [25]: > 128 µg/mL; MIC [26]: 128 µg/mL; MIC [27]: 32 µg/mL
CN[C@H](CC(C)C)C(=O)N[C@H]1C(=O)N[C@@H](CC(N)=O)C(=O)N[C@H]2C(=O)N[C@H]3C(=O)N[C@H](C(=O)N[C@H](C(=O)O)c4cc(O)cc(O)c4-c4cc3ccc4O)[C@H](O)c3ccc(c(Cl)c3)Oc3cc2cc(c3O[C@@H]2O[C@H](CO)[C@@H](O)[C@H](O)[C@H]2O[C@H]2C[C@](C)(N)[C@H](O)[C@H](C)O2)Oc2ccc(cc2Cl)[C@H]1O [VANCOMYCIN]	> 1020	–	–	–	–	–	–	–	–	–
C[C@@H](O)[C@H]1C(=O)N2C(C(=O)O)=C(S[C@@H]3CN[C@H](C(=O)N(C)C)C3)[C@H](C)[C@H]12 [MEROPENEM]	0.5 (≈ 1.3 µM)	–	–	–	–	–	–	–	–	–
NCC[C@H](O)C(=O)N[C@@H]1C[C@H](N)[C@@H](O[C@H]2O[C@H](CN)[C@@H](O)[C@H](O)[C@H]2O)[C@H](O)[C@H]1O[C@H]1O[C@H](CO)[C@@H](O)[C@H](N)[C@H]1O [AMIKACIN]	1 (≈ 1.71 µM)	–	–	–	–	–	–	32 (≈ 54.6 µM)	–	–
CC[C@H]1OC(=O)[C@H](C)[C@@H](O[C@H]2C[C@@](C)(OC)[C@@H](O)[C@H](C)O2)[C@H](C)[C@@H](O[C@@H]2O[C@H](C)C[C@H](N(C)C)[C@H]2O)[C@](C)(O)C[C@@H](C)C(=O)[C@H](C)[C@@H](O)[C@]1(C)O [ERYTHROMYCIN]	256 (≈ 349 µM)	1020 (≈ 1400 µM)	256 (≈ 349 µM)	256 (≈ 349 µM)	1020 (≈ 1400 µM)	512 (≈ 698 µM)	256 (≈ 349 µM)	–	256 (≈ 349 µM)	–
O=C(N[C@H](CO)[C@H](O)c1ccc([N+](=O)[O-])cc1)C(Cl)Cl [CHLORAMPHENICOL]	64 (≈ 198 µM)	4 (≈ 12.4 µM)	> 512	1020 (≈ 3170 µM)	1020 (≈ 3170 µM)	16 (≈ 49.5 µM)	512 (≈ 1580 µM)	–	512 (≈ 1580 µM)	–
Cl.Cl.Cl.Cl.Cl.Cl.Cl.NCCCC[C@H](N)C(=O)N(CCCCCCCCOC1[C@@H](O[C@H]2O[C@H](CO)[C@@H](O)[C@H](N)[C@H]2O)[C@H](N)C[C@H](N)[C@H]1O[C@H]1O[C@H](CN)[C@@H](O)C[C@H]1N)Cc1c2ccccc2c(Cl)c2ccccc12 (single isomer, unassigned)	128	32	512	256	128	8	64	128	512	MIC [3]: 16 µg/mL; MIC [6]: 16 µg/mL; Activity [7]: Active; Activity [8]: Active; MIC [10]: 64 µg/mL; MIC [11]: > 128 µg/mL; MIC [12]: 64 µg/mL; MIC [13]: 128 µg/mL; MIC [15]: 16 µg/mL; MIC [16]: 32 µg/mL; MIC [17]: 8 µg/mL; MIC [18]: 32 µg/mL; MIC [19]: 16 µg/mL; MIC [23]: 16 µg/mL; MIC [24]: > 128 µg/mL; MIC [25]: > 128 µg/mL; MIC [26]: > 128 µg/mL; MIC [27]: 8 µg/mL
